Bioassay records (PubChem)
This is a sample that favours compounds with a hit; in the whole collection about 2.8% have one here.
HTR2A ag – mouse Htr2a agonists via beta-arrestin recruitment, primary screen, cell-based, luminescence | 5-hydroxytryptamine receptor 2A (Mus musculus), P35363 | CHO-K1 mHTR2A beta-arrestin complementation; percent of 30 µM serotonin response | activation, % at 7.6 µM | 360,000 compounds, 0.66% hits;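 active = activation above a run cutoff, the mean activation of all tested compounds plus 3 SD, cut at about 14% in these data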
EBI2 antag – EBI2 receptor antagonists, beta-arrestin recruitment, primary screen, cell-based, luminescence, 7a,25-OHC stimulation, uHTS. G-protein coupled receptor 183 (Homo sapiens), P32249. 7a,25-OHC stimulated. inhibition, % at 5 µM. 360,000 compounds, 0.81% hits. AID 651636, 2012; in the data active = inhibition above about 38%;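 also: enzyme fragment complementation signal reports receptor beta-arrestin coupling in cells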
Target sequence (P32249 whole entry, looked up, the tested form may be a part): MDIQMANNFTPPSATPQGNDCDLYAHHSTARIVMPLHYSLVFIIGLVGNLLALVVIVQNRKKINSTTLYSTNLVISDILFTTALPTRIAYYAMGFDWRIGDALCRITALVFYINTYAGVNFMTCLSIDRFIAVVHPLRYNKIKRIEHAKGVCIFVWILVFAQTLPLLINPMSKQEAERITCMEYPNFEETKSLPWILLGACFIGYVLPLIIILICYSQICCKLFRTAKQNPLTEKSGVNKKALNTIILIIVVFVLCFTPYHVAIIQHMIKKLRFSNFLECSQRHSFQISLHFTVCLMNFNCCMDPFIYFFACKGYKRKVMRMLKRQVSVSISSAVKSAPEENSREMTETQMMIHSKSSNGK
MC4R barr agon – MC4R agonists recruiting beta-arrestin, primary screen, cell-based, luminescence, agonist arm of biased-ligand search; U2OS MC4R beta-arrestin complementation; percent of melanotan II response, DMSO zero; 360,000 compounds, 0.98% hits; activation, % at 8.9 µM; Melanocortin receptor 4 (Homo sapiens), P32245;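 active = activation above a per-plate cutoff, the mean activation of sample wells on that plate plus 3 SD, cut at about 8% in these data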
MC4R antagonist – MC4R antagonists of cAMP signaling, primary screen, cell-based, TR-FRET, antagonist arm of biased-ligand search. Melanocortin receptor 4 (Homo sapiens), P32245. MC4R-expressing cells, MTII-stimulated cAMP, LANCE TR-FRET. AID 540295, 2011. inhibition, % at 6.5 µM. 360,000 compounds, 0.48% hits;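 active = inhibition above its plate's cutoff, the mean of tested wells on that plate plus 3 SD, cut at about 29% in these data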
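Assay system: human MC4R-expressing U2OS cells; reagent: Melanotan II stimulation of cells; dosing: 6.5 µM single dose; timing: compound 30 min, challenge 1 h, detection 1 h; signal: TR-FRET cAMP assay; replicates: one well per compound, no replicates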
Of the large screens only hits and unclear results are named; the others gave an inactive call.

N/C(Cc1ccc(Cl)cc1Cl)=N\OC(=O)c1ccc(Br)o1	MC4R barr agon 8.3
CCN(CC)c1ncnc2c1ncn2[C@H]1CN(Cc2cccnc2)C[C@@H](CO)O1	none
Cc1ccc(NC(=O)COC(=O)c2ccc(-n3nc(C)cc3C)cc2)c(F)c1	MC4R barr agon 8.6
CCO[C@@H]1OC(C(=O)N2CCOCC2)=C[C@H](c2ccc(Br)cc2)[C@H]1CCCO	HTR2A ag 18
CC1Nc2ncnc(N3CCN(c4ccccn4)CC3)c2N(Cc2ccccc2)C1=O (stereo not given)	EBI2 antag 45
CN(C)c1ccc(S(=O)(=O)N2CCCCC2)cc1NC(=O)CCNC(=O)c1ccccc1Cl	none
CCOc1cc(S(=O)(=O)Nc2ccc(CC)cc2)ccc1Cl	MC4R barr agon 9.4
O=C(COc1ccc(/C=N/NC(=O)c2cc3ccccc3o2)cc1Br)Nc1ccccc1	MC4R barr agon 53.0
CS(=O)(=O)c1ccc2nc(NC(=O)c3cc([N+](=O)[O-])cc([N+](=O)[O-])c3)sc2c1	none
COC(=O)C1=CN(Cc2ccc(OC)cc2)C=C(C(=O)OC)C1c1cc(OC)c(OC)c(OC)c1	none
O=C(CCl)N(CCc1ccccc1)CCc1ccccc1	MC4R barr agon 8.3
COc1ccccc1-c1cc(C(=O)Nc2ccccc2SC)no1	MC4R barr agon 8.7
CCOC1=C2CN(S(=O)(=O)c3ccc(C)cc3)C(c3ccccc3)CC2N(S(=O)(=O)c2ccc(C)cc2)C(c2ccc(Br)cc2)C1 (stereo not given)	none (no result: MC4R barr agon, MC4R antagonist)
Cc1cc(C)cc(-n2nnnc2SCC(=O)Nc2nc(-c3ccc(F)cc3)cs2)c1	MC4R barr agon 30.0
O=C1C=C(c2ccc(Cl)nc2)C[C@@H](c2ccc3c(c2)OCO3)C1	none
COc1ccc(CN2C(=O)C(C)Nc3ncnc(N4CCN(c5ccccn5)CC4)c32)cc1 (stereo not given)	EBI2 antag 62
O=S(=O)(c1cccnc1)N1CCn2cccc2C1c1ccccc1F (stereo not given)	none
OCC1(Cc2ccc(F)cc2F)CCCN(CCCc2ccccc2)C1 (stereo not given)	MC4R barr agon 9.5
Cc1cccc(N(C(=O)c2snc(C(N)=O)c2N)C(C(=O)NC2CCCC2)c2ccncc2)c1 (stereo not given)	none
COC(=O)CSc1nc(N)c2c3c(sc2n1)C(c1ccccc1)SC(c1ccccc1)C3 (stereo not given)	EBI2 antag 55.4
CC1=NNC(=O)/C1=C\c1cn(-c2ccccc2)nc1-c1ccc(F)cc1	EBI2 antag 86, MC4R antagonist 31
CC(=O)c1nn(-c2cccc(Br)c2)cc1C(=O)c1ccc2ccccc2c1	none
COc1cc(C(=O)NCC2CCCO2)cc(Br)c1OCc1ccccc1 (stereo not given)	none
CCc1ccc(O)c(N=Cc2cccc(C)c2O)c1	none
COc1cc(NC(=O)c2cc(Cl)ccc2Cl)ccc1-c1cc2ccccc2oc1=O	MC4R barr agon 13.8
CCOc1ccc2nc(NCCNC(=O)Nc3ccccc3)c(C#N)cc2c1	MC4R barr agon 9.6
COc1cccc(NC(=O)Nc2nc(-c3ccc(OC)c(OC)c3)cs2)c1	MC4R barr agon 18.5
CN(C(=O)c1ccoc1)c1ccc2ccccc2c1	none
C#CCSc1nc2sc3c(c2c(=O)n1C)CCC3	MC4R barr agon 9.1
CC(=O)c1c(C)oc2ccc(N(C(C)=O)S(=O)(=O)c3ccc(Cl)c([N+](=O)[O-])c3)cc12	none
O=C(Nc1cnn(Cc2ccc(F)cc2)c1)c1cc(-c2cccs2)on1	MC4R barr agon 13
CCOc1ccc(NC(=O)COC(=O)c2ncc(Cl)c(Cl)c2Cl)cc1	none
Cc1ccccc1-n1nc2c(c1NC(=O)C1CC1)CS(=O)(=O)C2	none
O=C(Nc1ccc2c(c1)OCO2)c1ccc2nc([C@@H]3O[C@H](CO)[C@H](O)[C@H](O)[C@H]3O)[nH]c2c1	none
CC(C)NC(=O)N[C@H]1C=C[C@H](CC(=O)NCc2ccc(Oc3ccccc3)cc2)O[C@@H]1CO	none (no result: MC4R barr agon, MC4R antagonist)
COc1nc(Cl)cn(-c2ccc(C)cc2)c1=O	none
COc1cc(NC(=O)c2cccc(C)c2)ccc1NC(=O)c1cc2ccccc2o1	MC4R barr agon 11.3
COc1cc(NC(=O)c2cc3ccccc3o2)c(OC)cc1Br	MC4R barr agon 19.8
CCOC(=O)C1=CCN(S(=O)(=O)c2ccc(C)cc2)C1c1cccc(Br)c1 (stereo not given)	none (no result: MC4R barr agon, MC4R antagonist)
CCCc1nc2ccc(Cl)cn2c1Cc1ccc(C)cc1	none (no result: MC4R barr agon, MC4R antagonist)
